Source: PubChem (several laboratories)
Shown are actives, neighbours in structure and some others; about 3.9% of the full set was active somewhere.
TMEM16A act: activators or potentiators of mouse TMEM16A chloride channel. Q8BHY3. HEK293 TMEM16A/YFP-H148Q/I152L, iodide quench fluorescence; stronger effect = lower value. 340,000 tested, 0.3% active. B-score at 10 µM;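 active = fluorescence-ratio B-score plate-corrected deviation score at least 3 library SD below zero, with starting fluorescence score within 5 deviations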;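 note: channel opened by trigger with iodide after compound preincubation; score built on the fluorescence ratio of max minus min over baseline; more negative score means more quench and so TMEM16A activation or potentiation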
TAAR1 antagonist: human TAAR1 antagonism; Q96RJ0; CHO RD-HGA16 TAAR1, Fluo-8 calcium fluorescence, antagonist; inhibition, % at 3 µM; 360,000 tested, 1.5% active; AID 624466;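 active = inhibition above a per-plate cutoff, the mean inhibition of test compounds on that plate plus 3 SD, cut at about 49% in these data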;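 note: 0% = DMSO plus EC80 beta-PEA response and 100% = DMSO alone without agonist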
Target sequence (Q96RJ0 whole entry, looked up): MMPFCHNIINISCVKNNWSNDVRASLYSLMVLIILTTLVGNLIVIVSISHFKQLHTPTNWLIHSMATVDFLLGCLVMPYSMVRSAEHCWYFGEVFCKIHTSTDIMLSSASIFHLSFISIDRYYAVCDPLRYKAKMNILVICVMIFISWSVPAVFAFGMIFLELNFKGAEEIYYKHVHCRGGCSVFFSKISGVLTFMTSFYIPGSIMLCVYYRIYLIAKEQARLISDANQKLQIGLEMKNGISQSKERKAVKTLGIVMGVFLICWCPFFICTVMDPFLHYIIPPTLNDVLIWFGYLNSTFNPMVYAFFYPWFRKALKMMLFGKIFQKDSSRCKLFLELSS
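System: RD-HGA16 CHO cells with stable hTAAR1 and Gα16 | Probe or stimulus: EC80 β-phenethylamine stimulus | Dosing: 3 µM, single point | Times: Dye loading 75 min at 37 °C, then 30 min room temperature | Measured by: Fluo-8 calcium-sensitive fluorescence | Read-out basis: % inhibition of agonist calcium response | Replicates: n of 1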
CRFBP-R2 block: antagonists of CRF-binding protein/CRF-R2 receptor complex | HEK293 CRF-R2/CRF-BP, CRF-induced calcium fluorescence | 350,000 tested, 0.59% active | inhibition, % at 11.8 µM | AID 588475;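 active = inhibition of the ligand-induced calcium signal above about 50% at the single tested concentration, limit read from the data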
CRFBP-R2 agonist: CRF-BP/CRF-R2 complex agonism. HEK293 CRF-R2/CRF-BP, calcium dye fluorescence (FLIPR); percent of saturating CRF peptide response. activation, % at 13.2 µM. 350,000 tested, 0.46% active;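 active = activation of at least 50%, plus an integration ratio under a set limit after plate pattern correction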;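 note: plate controls were neutral control wells without compound for no effect and CRF at EC100 for full effect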
TAAR1 agonist: human TAAR1 agonism; Q96RJ0; CHO RD-HGA16 TAAR1, Fluo-8 calcium fluorescence; vehicle wells 0%, saturating PEA agonist 100%; activation, % at 3 µM; 360,000 tested, 0.99% active; AID 624467;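 active = activation above the mean activation of all test compounds in the run plus 3 SD, cut at about 38% in these data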
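Test system: RD-HGA16 (CHO) cells co-expressing Gα16 and hTAAR1 | Doses: Single dose, 3 µM | Schedule: 17-24 h seeding, 75 min 37 °C dye, 30 min RT | Evaluation: % activation from peak over basal fluorescence ratio, DMSO-to-PEA scaled | Technique: Kinetic Fluo-8 calcium fluorescence | Benchmarks: Low control DMSO, high control PEA (EC100)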
TMEM16A inh: mouse TMEM16A channel inhibition, primary screen | HEK293 TMEM16A/YFP iodide influx fluorescence, ionomycin | normalized B-score (activity score, 25-100; higher = stronger inhibition) at 10 µM | 310,000 tested, 1.2% active;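 active = ratio plate-corrected score three or more library SD toward inhibition, starting fluorescence score within five deviations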;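 note: score derived from kinetic fluorescence span divided by baseline fluorescence per well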
TAAR1 ag conf: confirmation of human TAAR1 agonists; shares compounds with TAAR1 agonist; CHO RD-HGA16 TAAR1, Fluo-8 calcium fluorescence; scaled: DMSO 0%, maximal phenethylamine 100%; activation, % at 3 µM; 2,400 tested, 82% active; AID 651783;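 active = activation above a cutoff set at the run's mean compound activation plus 3 SD, cut at about 39% in these data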
Ga16 nonsel ag: counter-screen for TAAR1 agonists: nonselective agonists in parental cells; shares compounds with TAAR1 agonist; CHO-Ga16 parental, Fluo-8 calcium fluorescence; normalized to maximal ATP response, DMSO zero; activation, % at 3 µM; 2,400 tested, 50% active;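 active = activation above the run cutoff, the mean activation over all tested wells plus 3 SD, cut at about 12% in these data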;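 note: 0% = DMSO wells and 100% = maximal ATP response on the peak over basal ratio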
TAAR1 desensitize: TAAR1 response desensitization, agonist counter-screen | CHO RD-HGA16 hTAAR1, Fluo-8 calcium, beta-PEA response inhibition | 2,400 tested, 46% active | inhibition, % at 3 µM | AID 651951 | shares compounds with TAAR1 agonist;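 active = inhibition above the run cutoff, the mean inhibition of all test compounds plus 3 SD, cut at about 49% in these data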;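 note: beta-PEA stimulus applied at its EC80; loss of beta-PEA calcium signal after compound pretreatment read as receptor desensitization; 0% = DMSO with beta-PEA at EC80 and 100% = DMSO alone without agonist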
Ga16 nonsel ant: nonselective Ga16 antagonist in TAAR1 agonist counter-screen | inhibition, % at 3 µM | AID 651952 | shares compounds with TAAR1 agonist | 2,400 tested, 39% active | CHO-Ga16 ATP-induced calcium, Fluo-8 fluorescence;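 active = inhibition above the plate's mean compound inhibition plus 3 SD, computed per plate, cut at about 22% in these data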;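 note: 0% = EC80 ATP with DMSO and 100% = DMSO wells without ATP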
Numbers without * were called inactive; i = inactive; nt = not tested or not shown.

SMILES	TMEM16A act	TAAR1 antagonist	CRFBP-R2 block	CRFBP-R2 agonist	TAAR1 agonist	TMEM16A inh	TAAR1 ag conf	Ga16 nonsel ag	TAAR1 desensitize	Ga16 nonsel ant
CCOc1ccc(-c2c(C(=O)N/N=C/c3ccsc3)nnn2-c2nonc2N)cc1	i	21	-34	0	119*	i	111*	74*	23	10
CSCC[C@H](NC(=O)C1=NN(c2c(F)c(F)cc(F)c2F)C(=O)CC1)c1nc2ccccc2[nH]1	i	-4	3	0	-1	i	nt	nt	nt	nt
COc1ccc(CCCNC(=O)C2(C)Cc3c(-c4cccc(C(N)=O)c4)ccnc3O2)cc1 (stereo unspecified)	nt	22	nt	nt	6	nt	nt	nt	nt	nt
Oc1ccc(/C=N/Nc2ccnc3cc(Cl)ccc23)cc1O	i	65*	-44	4	97*	i	106*	6	92*	1
Cc1cc(Nc2cccc(Cl)c2)nc(N2CCOCC2)n1	i	-23	-4	-4	6	i	nt	nt	nt	nt
COc1ccc(CN(C)C(=O)c2ccccc2OCc2c(C)noc2C)c(OC)c1	i	-4	10	0	1	nt	nt	nt	nt	nt
O=C(CNC(=O)c1ccc(Cl)cc1Cl)OCN1C(=O)c2ccccc2C1=O	i	-14	10	-3	-1	i	nt	nt	nt	nt
N#Cc1c(C(F)(F)F)cc(-c2ccccc2)[nH]c1=O	i	-3	42	-2	11	i	nt	nt	nt	nt
Cc1ccc(CC2(OCCN(C)C)CCC(C(C)(C)C)CC2)cc1 (stereo unspecified)	i	23	16	1	63*	nt	85*	45*	75*	41*
COC(=O)c1ccccc1S(=O)(=O)N(Cc1ccco1)Cc1cc2cc(OC)ccc2[nH]c1=O	i	-4	-19	1	8	i	nt	nt	nt	nt
COc1cccc(C2(c3cccc(OC)c3)CC2C(=O)Nc2ccc(F)cc2)c1 (stereo unspecified)	i	18	-87	-4	0	i	nt	nt	nt	nt
O=C1S/C(=C\c2ccc(N3CCOCC3)o2)C(=O)N1c1ccccc1	i	83*	-23	6	209*	i	140*	163*	82*	87*
CC1(c2ccc(OC(F)F)cc2)NC(=O)N(CC(=O)Nc2ccccc2)C1=O (stereo unspecified)	-10*	99*	-34	76*	148*	i	139*	92*	101*	73*
N/C(Cc1cccc2ccccc12)=N\OC(=O)Cc1cccs1	i	26	16	0	61*	i	74*	1	24	3
Cc1cc(C(c2ccc(O)cc2)c2cc(C)c(O)cc2C)c(C)cc1O	i	85*	-65	69*	113*	i	131*	77*	78*	41*
CCCCC(=O)NC(=S)NNC(=O)c1ccc(Cl)cc1Cl	i	49*	37	111*	106*	nt	131*	110*	79*	55*
CCC(=O)N(CC)c1nc(-c2cc(OC)ccc2OC)cs1	i	43	11	-2	50*	i	45*	35*	39	26*
COCCn1c(-c2ccco2)csc1=Nc1cccnc1	i	nt	11	0	nt	i	nt	nt	nt	nt
Cc1ccc(SCC(=O)Nc2ccc(N3CCN(C)CC3)c(F)c2)cc1	i	21	-28	-1	49*	i	69*	4	39	8
N#Cc1cccc(NC(=O)CSc2ccc3c4c(cccc24)C(=O)c2ccccc2-3)c1	i	87*	-219	224*	86*	i	47*	57*	73*	77*
O=C(Nc1ccc(S(=O)(=O)NCCc2ccccc2)cc1)c1ccco1	i	nt	3	-2	nt	i	nt	nt	nt	nt
O=c1c2ccccc2ncn1CCOCCOc1ccc([N+](=O)[O-])cc1	i	-6	15	0	4	i	nt	nt	nt	nt
COc1cccc(-c2c(-c3ccccc3OC)ncn2Cc2cccc(-c3ccccc3)c2)c1	nt	20	nt	nt	2	nt	nt	nt	nt	nt
O=C(NNC(=O)c1cccc(S(=O)(=O)Nc2ccccc2F)c1)c1ccncc1	nt	1	-38	4	1	nt	nt	nt	nt	nt
CN(C)CCP(=O)(c1ccccc1)c1ccccc1	i	1	8	0	2	i	nt	nt	nt	nt
SMILES	TMEM16A act	TAAR1 antagonist	CRFBP-R2 block	CRFBP-R2 agonist	TAAR1 agonist	TMEM16A inh	TAAR1 ag conf	Ga16 nonsel ag	TAAR1 desensitize	Ga16 nonsel ant
C[C@H](O)[C@@H]1CN2CCc3c([nH]c4c(-c5ccccc5)cccc34)[C@@H]2C[C@@H]1N(C)C(=S)NCCc1ccccc1	nt	61*	nt	nt	85*	nt	37	0	3	14
C=CCN1C(=O)c2ccc(C(=O)N(C)CC(=O)Nc3cccc(F)c3)cc2C1=O	i	-12	-11	1	3	i	nt	nt	nt	nt
Cc1ccccc1OCC(=O)NNC(=S)NC(=O)c1ccco1	i	14	-15	19	65*	i	29	23*	12	20
O=c1oc(CCCO)cc2ccc(C#Cc3ccsc3)cc12	i	12	5	-1	13	nt	nt	nt	nt	nt
COc1ccccc1C(=O)NC(CCSC)C(=O)NCCCn1nc(C)cc1C (stereo unspecified)	i	1	-5	0	1	i	nt	nt	nt	nt
C[C@H]1CN([C@@H](C)CO)C(=O)CCCn2nncc2CO[C@@H]1CN(C)S(=O)(=O)c1ccc(Oc2ccccc2)nc1	nt	3	-6	1	1	nt	nt	nt	nt	nt
Cn1c(=O)[nH]c(=O)c2c1nc(N1CCN(Cc3ccccc3)CC1)n2CCSc1ncccn1	i	-12	-23	-2	1	i	nt	nt	nt	nt
O=C(NCc1ccccc1Br)c1cccc2c1C(=O)c1ccc(-c3ccc(OC(F)(F)F)cc3)cc1S2(=O)=O	i	nt	-2	3	nt	nt	nt	nt	nt	nt
C#CCN(C[C@@H]1[C@@H](OC(=O)Nc2c(C)noc2C)[C@@H](OC(=O)Nc2c(C)noc2C)Cn2c(=O)n(CCCCCC)c(=O)n21)S(=O)(=O)c1ccc(C)cc1	nt	-1	16	5	2	nt	nt	nt	nt	nt
C[C@H]1[C@H](c2ccccc2)Oc2cccc(N3CCCC3)c2S(=O)(=O)N1Cc1cccc(F)c1	nt	-25	nt	nt	1	nt	nt	nt	nt	nt
O=C(Oc1ccc(Br)cc1C(=S)N1CCCC1)c1ccccc1F	i	57*	7	0	94*	i	-3	3	8	7
